The source made the active and inactive calls. The rule behind the calls is not given here.
Legend:
[1] = Half life in C57BL/6 mouse at 20 mg/kg, po; assay type: ADME, organism-based; parameters: dose 20 mg/kg, route oral; conditions: in vivo
Summary of the method: (§1)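 Mouse PK study, IV and PO; compound formulated at 2.5 mg/mL in PEG300/Tween 80 (4:1). IV dose 5 mpk (AUC, Cmax, clearance, Vss); oral dose 20 mpk (AUC, Cmax, bioavailability, t1/2).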

[2] = target: T1, Glucocorticoid receptor (Homo sapiens) (UniProt P04150); experiment: Activity at GR by cell based assay; assay type: functional
T1 sequence (whole entry): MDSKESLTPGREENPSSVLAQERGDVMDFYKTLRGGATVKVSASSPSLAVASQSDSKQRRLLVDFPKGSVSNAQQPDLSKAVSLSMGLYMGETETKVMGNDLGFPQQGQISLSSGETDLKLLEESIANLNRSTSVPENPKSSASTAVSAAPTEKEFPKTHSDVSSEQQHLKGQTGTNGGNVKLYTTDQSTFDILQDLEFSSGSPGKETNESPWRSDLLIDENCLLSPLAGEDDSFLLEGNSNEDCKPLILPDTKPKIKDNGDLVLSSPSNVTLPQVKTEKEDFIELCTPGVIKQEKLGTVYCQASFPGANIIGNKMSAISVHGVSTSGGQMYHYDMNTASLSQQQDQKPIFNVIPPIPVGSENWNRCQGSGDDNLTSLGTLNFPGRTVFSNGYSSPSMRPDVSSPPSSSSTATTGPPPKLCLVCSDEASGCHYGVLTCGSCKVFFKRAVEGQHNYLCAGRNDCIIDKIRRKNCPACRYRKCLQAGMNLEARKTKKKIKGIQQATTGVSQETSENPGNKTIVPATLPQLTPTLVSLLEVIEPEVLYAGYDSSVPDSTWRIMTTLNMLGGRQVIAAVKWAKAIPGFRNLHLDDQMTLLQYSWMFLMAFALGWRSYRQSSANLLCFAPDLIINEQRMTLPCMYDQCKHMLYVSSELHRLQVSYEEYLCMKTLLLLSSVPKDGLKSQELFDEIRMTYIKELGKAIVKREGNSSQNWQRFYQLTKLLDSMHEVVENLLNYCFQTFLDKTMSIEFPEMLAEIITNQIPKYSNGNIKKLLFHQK

[3] = target: T2, Oxysterols receptor LXR-alpha (Homo sapiens, UniProt Q13133); experiment: Activity at human LXRalpha by Gal4 transactivation assay
T2 sequence (Q13133 whole entry): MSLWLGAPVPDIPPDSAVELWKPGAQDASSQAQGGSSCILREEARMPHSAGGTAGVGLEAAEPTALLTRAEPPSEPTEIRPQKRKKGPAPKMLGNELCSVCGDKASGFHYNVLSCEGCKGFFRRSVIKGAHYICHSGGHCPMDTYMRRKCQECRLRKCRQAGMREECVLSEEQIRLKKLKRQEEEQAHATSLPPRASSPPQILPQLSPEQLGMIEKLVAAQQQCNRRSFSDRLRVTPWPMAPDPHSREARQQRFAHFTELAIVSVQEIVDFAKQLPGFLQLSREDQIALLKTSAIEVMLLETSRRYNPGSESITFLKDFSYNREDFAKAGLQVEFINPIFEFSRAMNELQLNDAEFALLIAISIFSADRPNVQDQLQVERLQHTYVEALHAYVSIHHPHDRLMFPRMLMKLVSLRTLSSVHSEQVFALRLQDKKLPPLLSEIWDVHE
Summary of the method: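 GAL4 DBD fused to hLXRα or hLXRβ LBD in pcDNA3, co-transfected into HepG2 with luciferase reporter. Cells in DMEM with 10% lipoprotein-deficient FBS, 7.5 µM lovastatin, 100 µM mevalonic acid. Ligand added 24 h post-transfection as 11-point curves from 10 µM; luciferase read after 16 h. Run in quadruplicate. %E = max fold induction vs max fold induction of reference dual agonist in same experiment.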

[4] = target: T3, Bile acid receptor (Homo sapiens) (UniProt Q96RI1); experiment: Activity at FXR by cell based assay; assay type: functional
T3 sequence (whole entry): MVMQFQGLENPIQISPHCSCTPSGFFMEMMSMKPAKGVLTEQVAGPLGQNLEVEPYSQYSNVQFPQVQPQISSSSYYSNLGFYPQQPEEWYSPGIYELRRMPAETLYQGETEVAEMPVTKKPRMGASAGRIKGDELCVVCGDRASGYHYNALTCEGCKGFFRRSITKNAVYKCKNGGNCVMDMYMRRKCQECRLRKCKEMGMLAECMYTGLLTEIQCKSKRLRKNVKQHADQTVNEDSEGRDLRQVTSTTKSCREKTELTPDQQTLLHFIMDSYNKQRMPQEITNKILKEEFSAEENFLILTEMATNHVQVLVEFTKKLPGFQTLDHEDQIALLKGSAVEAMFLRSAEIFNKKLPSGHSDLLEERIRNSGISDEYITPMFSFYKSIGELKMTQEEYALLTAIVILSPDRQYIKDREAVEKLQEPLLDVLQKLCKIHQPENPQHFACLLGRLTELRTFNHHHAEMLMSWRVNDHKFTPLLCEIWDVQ

[5] = Bioavailability in C57BL/6 mouse at 20 mg/kg, po; assay type: ADME, organism-based; conditions: in vivo; summary of the method: as §1
[6] = Stability in human liver microsomes at 1 uM after 30 mins; assay type: ADME, Microsome; conditions: read-out: Stability
Summary of the method: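 Incubated at 1 µM with human liver microsomes; percent parent remaining measured at 30 min.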

[7] = AUC in C57BL/6 mouse at 20 mg/kg, po; assay type: ADME, organism-based; parameters: dose 20 mg/kg, route oral; conditions: plasma; summary of the method: as §1

half-life [1]: 402 min
Activity [2]: inactive
EC50 [3]: 608 nM
Activity [4]: inactive
bioavailability [5]: 28%
remaining at 0.5 h, 1 µM [6]: 70%
AUC [7]: 7920 ng·h/mL
Structure (SMILES): COc1cccc(C2SC(c3ccc(Cl)cc3)=NN2C(=O)c2c(F)cc(F)cc2F)c1OC (racemic)

Reference: ChEMBL document CHEMBL1148736, “N-Acylthiadiazolines, a new class of liver X receptor agonists with selectivity for LXRbeta” (J Med Chem, 2007)
